Assays:
CHO-AA8 = assay: Cytotoxicity against AA8 cell line; format: functional, cell-based; conditions: Cricetulus griseus
Outline: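 AA8 Chinese hamster ovary cells kept in log phase in Alpha MEM with 10% fetal calf serum. Drug was applied in 96-well microcultures for 18 h, then removed by three washes with fresh medium. Cells grew a further 72 h before cell density was read by methylene blue staining. IC50 is the nominal concentration cutting density to 50% of controls, with eight controls per plate.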

UV4 (Cricetulus griseus) = assay: Relative cytotoxic potency given as Hypersensitivity ratio of (IC50 for AA8 cell line) to (IC50 for UV4 cell line)
P388 [1] = assay: Cytotoxicity against P388 leukemia cell line; format: functional, cell-based; conditions: Mus musculus
Outline: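 P388 murine leukemia cells kept in log phase in RPMI 1640 with 10% fetal calf serum. Drug was present in 96-well microcultures for the whole 72 h growth period. Final cell density was read by a slightly modified MTT method. IC50 is the nominal concentration cutting density to 50% of controls, with eight control cultures per plate.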

P388 [2] = assay: Optimal dose (i.p.) given after inoculation with wild type 10 E 6 P388/W leukemia cell lines, measured on day 1; format: functional, Mus musculus
Outline: (§1)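 Single intraperitoneal dose given in 0.1 or 0.2 mL of 30% v/v ethanol-water on day 1 after intraperitoneal inoculation of 10^6 P388 leukemia cells. ILS is the percent increase in lifespan of treated tumor-bearing animals at that optimal dose.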

P388 [3] = assay: Increase in life span of the drug treated animals against P388 leukemia when treated at a optimal dose of 65 mg/kg; format: functional; conditions: Mus musculus; outline: as §1
[4] = Relative lipophilicity; format: physicochemical; conditions: octanol/water
Outline: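 Relative lipophilicity of the side-chain fragment -NH(CH2)nX-, calculated from substituent fragment values.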

Nucleic Acid [5] = assay: DNA crosslinking ability at a concentration of 0.2 uM determined after Agarose gel electrophoresis run for 24 hr; + indicates Significant crosslinking; format: functional
P388 [6] = assay: Increase in life span of the drug treated animals against P388 leukemia when treated at a optimal dose of 65 mg/kg; No activity at all doses; format: functional, organism-based; parameters: dose 65 mg/kg; conditions: Mus musculus; outline: as §1
P388 [7] = assay: Increase in life span of the drug treated animals against P388 leukemia when treated at a optimal dose of 45 mg/kg; format: functional; conditions: Mus musculus; outline: as §1
P388 [8] = assay: Increase in life span of the drug treated animals against P388 leukemia when treated at a optimal dose of 13.3 mg/kg; format: functional; conditions: Mus musculus; outline: as §1
Nucleic Acid [9] = assay: DNA crosslinking ability at a concentration of 0.2 uM determined after Agarose gel electrophoresis run for 24 hr; ++ indicates extensive crosslinking; format: functional
[10] = Rate constant for alkylation of 4-(4-nitrobenzyl)pyridine; format: ADME
Nucleic Acid [11] = assay: pBR322/DHFR26 DNA crosslinking ability at a concentration of 0.2 uM determined after Agarose gel electrophoresis run for 4 hr; ++ extensive Significant crosslinking; format: functional
Nucleic Acid [12] = assay: pBR322/DHFR26 DNA crosslinking ability at a concentration of 0.02 uM determined after Agarose gel electrophoresis run for 4 hr; + indicates Significant crosslinking; format: functional
[13] = Rate constant for hydrolysis in aqueous acetone.; format: ADME; parameters: scale not given here; conditions: buffer
Nucleic Acid [14] = assay: pBR322/DHFR26 DNA crosslinking ability at a concentration of 0.2 uM determined after Agarose gel electrophoresis run for 4 hr; + indicates Significant crosslinking; format: functional
Nucleic Acid [15] = assay: pBR322/DHFR26 DNA crosslinking ability at a concentration of 0.02 uM determined after Agarose gel electrophoresis run for 4 hr; +/- indicates Slight crosslinking; format: functional
P388 [16] = assay: Increase in life span of the drug treated animals against P388 leukemia when treated at a optimal dose of 8.9 mg/kg; format: functional; conditions: Mus musculus; outline: as §1
P388 [17] = assay: Increase in life span of the drug treated animals against P388 leukemia when treated at a optimal dose of 30 mg/kg; format: functional; conditions: Mus musculus; outline: as §1
P388 [18] = assay: Increase in life span of the drug treated animals against P388 leukemia when treated at a optimal dose of 26 mg/kg; format: functional; conditions: Mus musculus; outline: as §1

| Structure (SMILES) | IC50 (CHO-AA8) | HF (UV4 (Cricetulus griseus)) | IC50 (P388 [1]) | OD (P388 [2]) | Relative lipophilicity [4] | further results |
| --- | --- | --- | --- | --- | --- | --- |
| Cl.Cl.Cl.Cl.ClCCN(CCCl)c1ccc(SCCNc2c3ccccc3nc3ccccc23)cc1 | 1200 nM | 24 | 372 nM | 65 mg/kg | 0.42 | ILS at 65 mg/kg (P388 [3]): 37% |
| ClCCN(CCCl)c1ccc(OCCCCCNc2c3ccccc3nc3ccccc23)cc1 | – | 46 | 50 nM | – | 1.18 | DNA crosslinking (Nucleic Acid [5]): Significant crosslinking |
| O=C(O)CCCc1ccc(N(CCCl)CCCl)cc1 [CHLORAMBUCIL] | – | 58 | 7500 nM | – | – | – |
| Cl.O=S(=O)(CCNc1c2ccccc2nc2ccccc12)c1ccc(N(CCCl)CCCl)cc1 | 18300 nM | 3.3 | 2300 nM | 65 mg/kg | -1.17 | ILS (P388 [6]): No activity |
| ClCCN(CCCl)c1ccc(OCCCCNc2c3ccccc3nc3ccccc23)cc1 | 280 nM | 55 | 63 nM | 45 mg/kg | 0.64 | ILS at 45 mg/kg (P388 [7]): 47% |
| Cl.Cl.Cl.Cl.ClCCN(CCCl)c1ccc(SCCCNc2c3ccccc3nc3ccccc23)cc1 | 1100 nM | 18 | 360 nM | 13.3 mg/kg | 0.79 | ILS at 13.3 mg/kg (P388 [8]): 38% |
| ClCCN(CCCl)c1ccc(SCCCCCNc2c3ccccc3nc3ccccc23)cc1 | – | 19 | 380 nM | – | 1.76 | – |
| O=S(=O)(CCCCCNc1c2ccccc2nc2ccccc12)c1ccc(N(CCCl)CCCl)cc1 | – | 1 | 750 nM | – | -0.38 | – |
| Cl.Cl.Cl.Cl.ClCCN(CCCl)c1ccc(CCCCCNc2c3ccccc3nc3ccccc23)cc1 | 310 nM | 59 | 82 nM | 45 mg/kg | 1.75 | DNA crosslinking (Nucleic Acid [9]): extensive crosslinking; KNBP [10]: 144000 s⁻¹; ILS at 45 mg/kg (P388 [7]): 58%; DNA crosslinking (Nucleic Acid [11]): extensive crosslinking; DNA crosslinking (Nucleic Acid [12]): extensive crosslinking; KH [13]: 32000 s⁻¹ |
| Cl.Cl.Cl.Cl.ClCCN(CCCl)c1ccc(CCCNc2c3ccccc3nc3ccccc23)cc1 | 310 nM | 43 | 61 nM | 45 mg/kg | 0.67 | KNBP [10]: 146000 s⁻¹; ILS at 45 mg/kg (P388 [7]): 25%; DNA crosslinking (Nucleic Acid [14]): Significant crosslinking; DNA crosslinking (Nucleic Acid [5]): Significant crosslinking; DNA crosslinking (Nucleic Acid [15]): +/-; KH [13]: 14500 s⁻¹ |
| Cl.Cl.Cl.Cl.ClCCN(CCCl)c1ccc(OCCCNc2c3ccccc3nc3ccccc23)cc1 | 380 nM | 54 | 47 nM | 8.9 mg/kg | 0.26 | ILS at 8.9 mg/kg (P388 [16]): 27% |
| Cl.O=S(=O)(CCCCNc1c2ccccc2nc2ccccc12)c1ccc(N(CCCl)CCCl)cc1 | 1700 nM | 1.4 | 1900 nM | 30 mg/kg | -0.92 | ILS (P388 [6]): No activity |
| Cl.O=S(=O)(CCCNc1c2ccccc2nc2ccccc12)c1ccc(N(CCCl)CCCl)cc1 | 9800 nM | 5.1 | 2600 nM | 45 mg/kg | -1.14 | ILS (P388 [6]): No activity |
| ClCCN(CCCl)c1ccc(CCCCCCNc2c3ccccc3nc3ccccc23)cc1 | – | 36 | 136 nM | – | 2.29 | KNBP [10]: 157000 s⁻¹; DNA crosslinking (Nucleic Acid [14]): Significant crosslinking; DNA crosslinking (Nucleic Acid [5]): Significant crosslinking; DNA crosslinking (Nucleic Acid [12]): Significant crosslinking; KH [13]: 33900 s⁻¹ |
| Cl.ClCCN(CCCl)c1ccc(OCCNc2c3ccccc3nc3ccccc23)cc1 | 270 nM | 54 | 72 nM | 30 mg/kg | -0.02 | ILS at 30 mg/kg (P388 [17]): 42% |
| Cl.Cl.Cl.Cl.ClCCN(CCCl)c1ccc(CCCCNc2c3ccccc3nc3ccccc23)cc1 | 440 nM | 36 | 86 nM | 45 mg/kg | 1.21 | KNBP [10]: 225000 s⁻¹; ILS at 45 mg/kg (P388 [7]): 52%; DNA crosslinking (Nucleic Acid [14]): Significant crosslinking; DNA crosslinking (Nucleic Acid [5]): Significant crosslinking; DNA crosslinking (Nucleic Acid [15]): +/-; KH [13]: 20600 s⁻¹ |
| Cl.ClCCN(CCCl)c1ccc(SCCCCNc2c3ccccc3nc3ccccc23)cc1 | 1370 nM | 21 | 490 nM | 26 mg/kg | 1.22 | ILS at 26 mg/kg (P388 [18]): 48% |

Reference: ChEMBL document CHEMBL1125007 (J Med Chem, 1990)
